Assay results reported in ChEMBL document CHEMBL1123463, “Two stereoisomeric imidazoline derivatives: synthesis and optical and alpha 2-adrenoceptor activities” (J Med Chem, 1986).

Legend:
Rattus norvegicus [1] = assay: Maximal decrease of heart rate calculated as bradycardiac activity after intravenous injection of 3.16 ug/kg in rats; assay type: functional
How it was run: (§1)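 Anesthetized male normotensive Wistar rats (200-350 g; ip sodium pentobarbitone 75.0 mg/kg), cannulated trachea, kept at ca. 37 °C rectal. Pulse rate recorded continuously; following ~20 min stabilization each rat received one iv dose in saline (1 mL/kg, expressed as hydrochloride). Maximal fall in heart rate measured.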

Rattus norvegicus [2] = assay: Maximal decrease of arterial blood pressure (MAP) after intravenous injection of compound at a dose of 1 ug/kg in rats; assay type: functional
How it was run: (§2)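 Male normotensive Wistar rats (200-350 g) anesthetized with ip sodium pentobarbitone 75.0 mg/kg; trachea cannulated, spontaneous breathing, rectal temperature ca. 37 °C. Arterial pressure recorded continuously. After ~20 min stabilization, single iv injection in saline (1 mL/kg; doses as hydrochloride), one injection per animal. Read-out: maximal fall in mean arterial pressure.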

Rattus norvegicus [3] = assay: Maximal decrease of heart rate calculated as bradycardiac activity after intravenous injection of 0.561 ug/kg in rats; assay type: functional; how it was run: as §1
Rattus norvegicus [4] = assay: Maximal decrease of arterial blood pressure (MAP) after intravenous injection of compound at a dose of 3.16 ug/kg in rats; assay type: functional; how it was run: as §2
Rattus norvegicus [5] = assay: Maximal decrease of heart rate calculated as bradycardiac activity after intravenous injection of 5.61ug/kg in rats; assay type: functional; how it was run: as §1
Rattus norvegicus [6] = assay: Maximal decrease of arterial blood pressure(MAP) after intravenous injection of compound at a dose of 5.61ug/kg in rats; assay type: functional; how it was run: as §2
Rattus norvegicus [7] = assay: Maximal decrease of arterial blood pressure (MAP) after intravenous injection of compound at a dose of 10 ug/kg in rats; assay type: functional; how it was run: as §2
Rattus norvegicus [8] = assay: Maximal decrease of arterial blood pressure (MAP)after intravenous injection of compound at a dose of 0.561 ug/kg in rats; assay type: functional; how it was run: as §2
Rattus norvegicus [9] = assay: Maximal decrease of heart rate calculated as bradycardiac activity after intravenous injection of 1 ug/kg in rats; assay type: functional; how it was run: as §1
[10] = target: T1, Adrenergic receptor alpha-2 (Rattus norvegicus, UniProt P22086+P19328+P22909); assay: Compound was tested for its ability to inhibit specific binding of [3H]clonidine to alpha-2 adrenergic receptor in rat brain; assay type: tissue-based
T1 sequence (P22086 whole entry): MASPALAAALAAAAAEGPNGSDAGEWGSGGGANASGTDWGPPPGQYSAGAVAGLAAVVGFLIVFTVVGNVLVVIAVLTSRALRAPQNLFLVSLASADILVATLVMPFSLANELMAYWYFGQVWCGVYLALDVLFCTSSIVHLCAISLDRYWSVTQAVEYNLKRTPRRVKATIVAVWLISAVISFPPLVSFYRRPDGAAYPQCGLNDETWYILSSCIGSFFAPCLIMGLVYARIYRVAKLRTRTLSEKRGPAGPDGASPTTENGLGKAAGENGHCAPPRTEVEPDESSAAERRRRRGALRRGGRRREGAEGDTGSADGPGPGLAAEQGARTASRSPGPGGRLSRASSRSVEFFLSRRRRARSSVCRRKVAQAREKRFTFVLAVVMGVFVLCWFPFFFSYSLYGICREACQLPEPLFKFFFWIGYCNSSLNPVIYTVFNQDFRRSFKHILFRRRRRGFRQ
T1 sequence (P19328 whole entry): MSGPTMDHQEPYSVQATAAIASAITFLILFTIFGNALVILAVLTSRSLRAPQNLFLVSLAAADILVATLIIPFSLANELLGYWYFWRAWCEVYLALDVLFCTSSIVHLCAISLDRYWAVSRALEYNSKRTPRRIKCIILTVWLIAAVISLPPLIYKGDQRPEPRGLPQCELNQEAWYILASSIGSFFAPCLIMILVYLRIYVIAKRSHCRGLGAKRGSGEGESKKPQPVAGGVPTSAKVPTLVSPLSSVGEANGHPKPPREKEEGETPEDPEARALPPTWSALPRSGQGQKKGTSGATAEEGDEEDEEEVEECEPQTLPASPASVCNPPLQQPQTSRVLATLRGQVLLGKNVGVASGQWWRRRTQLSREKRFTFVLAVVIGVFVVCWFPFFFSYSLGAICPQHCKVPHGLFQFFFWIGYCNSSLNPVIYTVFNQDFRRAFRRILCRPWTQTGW
T1 sequence (P22909 whole entry): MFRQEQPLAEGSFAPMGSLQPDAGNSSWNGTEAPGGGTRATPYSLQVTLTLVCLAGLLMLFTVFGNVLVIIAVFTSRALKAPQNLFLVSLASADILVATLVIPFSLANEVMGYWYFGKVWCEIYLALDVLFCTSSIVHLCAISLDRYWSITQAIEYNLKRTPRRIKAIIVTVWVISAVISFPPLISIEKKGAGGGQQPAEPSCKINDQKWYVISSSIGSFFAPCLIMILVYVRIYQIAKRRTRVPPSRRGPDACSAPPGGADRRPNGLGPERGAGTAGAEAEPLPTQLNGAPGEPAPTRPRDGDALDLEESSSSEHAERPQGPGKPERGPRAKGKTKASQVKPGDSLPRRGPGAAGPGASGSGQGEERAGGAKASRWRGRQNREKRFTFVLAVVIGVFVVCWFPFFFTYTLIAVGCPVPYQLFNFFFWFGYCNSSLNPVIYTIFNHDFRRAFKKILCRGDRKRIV

Rattus norvegicus [11] = assay: Maximal decrease of heart rate calculated as bradycardiac activity after intravenous injection of 10 ug/kg in rats; assay type: functional; how it was run: as §1
[12] = target: T1, Adrenergic receptor alpha-2; assay: Compound was tested for its ability to inhibit specific binding of [3H]clonidine to alpha-2-adrenoceptor in rat brain; assay type: tissue-based

IC50 [10] | IC50 [12] | Structure (SMILES) | Heart rate (Rattus norvegicus [1]) | MAP (Rattus norvegicus [2]) | Heart rate (Rattus norvegicus [3]) | MAP (Rattus norvegicus [4]) | Heart rate (Rattus norvegicus [5]) | MAP (Rattus norvegicus [6]) | MAP (Rattus norvegicus [7]) | MAP (Rattus norvegicus [8]) | Heart rate (Rattus norvegicus [9]) | Heart rate (Rattus norvegicus [11])
7.25 nM |  | CC(Oc1c(Cl)cccc1Cl)C1=NCCN1.Cl (racemic) [LOFEXIDINE HYDROCHLORIDE] | -137 | -26.8 mmHg | -52 | -37.6 mmHg | -132 | -48.8 mmHg | -54.2 mmHg | -22.6 mmHg | -83 | -138
 | 43 nM | CC(Oc1c(Cl)cccc1Cl)C1=NCCN1.Cl (single isomer, unassigned; (+)) [LOFEXIDINE HYDROCHLORIDE] | -36 | -7.4 mmHg |  | -11.7 mmHg |  |  | -10.6 mmHg |  | -7 | -61
 | 3.6 nM | CC(Oc1c(Cl)cccc1Cl)C1=NCCN1.Cl (stereo in doubt) [LOFEXIDINE HYDROCHLORIDE] | -97 | -13.8 mmHg |  | -29.8 mmHg | -96 | -41.6 mmHg | -53 mmHg |  | -46 | -134
